{"source": "ChEMBL document CHEMBL2203123", "about": "“Synthesis and biological evaluation of some hydrazone derivatives as new anticandidal and anticancer agents” (Eur J Med Chem, 2012)", "key": {"Salmonella typhimurium [1]": {"tested_on": "Salmonella typhimurium", "assay": "Genotoxicity against Salmonella typhimurium TA98 assessed as fold increase in revertants at 1.25 mg/ml after 90 mins by Ames MPF test in presence of S9 fraction relative to baseline", "format": "toxicity, organism-based", "details": "salmonella enterica subsp. enterica serovar typhimurium, s9, 1.5 h", "in_short": "(§1)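 Ames MPF fluctuation test, TA98 and TA100: overnight cultures reincubated 90 min, then exposed 90 min at 37 °C to compounds at 0.156-5 mg/mL (in DMSO) with or without 4.5% v/v S9; indicator medium added, 48 wells per sample scored yellow after 48 h, triplicate. Fold over baseline = mean positive wells / (mean of DMSO control + 1 SD).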"}, "Candida parapsilosis": {"tested_on": "Candida parapsilosis", "assay": "Antifungal activity against Candida parapsilosis NRRL Y-12696 after 24 hrs by microdilution susceptibility assay", "format": "functional", "details": "Lodderomyces parapsilosis, NRRL Y-12696, 24 h", "in_short": "(§2)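 Broth microdilution in Mueller Hinton Broth, compounds from DMSO stocks diluted serially; inocula standardized to 10^6 CFU/mL (McFarland 0.5) from overnight MHB cultures. Plates held 37 °C for 24 h; MIC taken as first well without turbidity, aided by 1% tetrazolium violet added for 3 h at 37 °C. Ketoconazole reference.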"}, "Salmonella typhimurium [2]": {"tested_on": "Salmonella typhimurium", "assay": "Genotoxicity against Salmonella typhimurium TA1535/pSK1002 assessed as growth factor ratio at 1.25 mg/ml by umuC assay in absence of S9 fraction", "format": "toxicity, organism-based", "details": "salmonella enterica subsp. enterica serovar typhimurium", "in_short": "(§3)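 umuC Easy CS: TA1535/pSK1002 grown overnight in ampicillin TG medium at 37 °C, then exposed 2 h at 37 °C to compounds at 5, 2.5, 1.25, 0.63 mg/mL with or without S9. Diluted into fresh medium for 2 h growth (OD600), then β-galactosidase with ONPG 30 min at 28 °C, OD420. Positive controls 2-aminoanthracene (+S9), […] (−S9).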"}, "A549": {"tested_on": "A549", "assay": "Cytotoxicity against human A549 cells after 24 hrs by XTT assay", "format": "functional, cell-based", "details": "A549, 24 h", "in_short": "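A549 cells in RPMI 1640 with 10% fetal calf serum, penicillin/streptomycin, 37 °C, 5% CO2; 20,000 cells/well seeded, after 24 h exposed to compounds at 0.00316 µM-10 mM for 24 h. XTT mitochondrial activity read at 480 nm (reference 680 nm) after 3 h; % inhibition per concentration, IC50 by non-linear regression.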"}, "Salmonella typhimurium [3]": {"tested_on": "Salmonella typhimurium", "assay": "Genotoxicity against Salmonella typhimurium TA98 assessed as fold increase in revertants at 2.5 mg/ml after 90 mins by Ames MPF test in absence of S9 fraction relative to baseline", "format": "toxicity, organism-based", "details": "salmonella enterica subsp. enterica serovar typhimurium, 1.5 h", "in_short": "as §1"}, "Salmonella typhimurium [4]": {"tested_on": "Salmonella typhimurium", "assay": "Genotoxicity against Salmonella typhimurium TA100 assessed as fold increase in revertants at 5 mg/ml after 90 mins by Ames MPF test in presence of S9 fraction relative to baseline", "format": "toxicity, organism-based", "details": "salmonella enterica subsp. enterica serovar typhimurium, s9, 1.5 h", "in_short": "as §1"}, "Salmonella typhimurium [5]": {"tested_on": "Salmonella typhimurium", "assay": "Genotoxicity against Salmonella typhimurium TA100 assessed as fold increase in revertants at 0.156 mg/ml after 90 mins by Ames MPF test in presence of S9 fraction relative to baseline", "format": "toxicity, organism-based", "details": "salmonella enterica subsp. enterica serovar typhimurium, s9, 1.5 h", "in_short": "as §1"}, "Salmonella typhimurium [6]": {"tested_on": "Salmonella typhimurium", "assay": "Genotoxicity against Salmonella typhimurium TA1535/pSK1002 assessed as growth factor ratio at 1.25 mg/ml by umuC assay in presence of S9 fraction", "format": "toxicity, organism-based", "details": "salmonella enterica subsp. enterica serovar typhimurium", "in_short": "as §3"}, "Salmonella typhimurium [7]": {"tested_on": "Salmonella typhimurium", "assay": "Genotoxicity against Salmonella typhimurium TA100 assessed as fold increase in revertants at 2.5 mg/ml after 90 mins by Ames MPF test in presence of S9 fraction relative to baseline", "format": "toxicity, organism-based", "details": "salmonella enterica subsp. enterica serovar typhimurium, s9, 1.5 h", "in_short": "as §1"}, "Salmonella typhimurium [8]": {"tested_on": "Salmonella typhimurium", "assay": "Genotoxicity against Salmonella typhimurium TA98 assessed as fold increase in revertants at 5 mg/ml after 90 mins by Ames MPF test in presence of S9 fraction relative to baseline", "format": "toxicity, organism-based", "details": "salmonella enterica subsp. enterica serovar typhimurium, s9, 1.5 h", "in_short": "as §1"}, "Salmonella typhimurium [9]": {"tested_on": "Salmonella typhimurium", "assay": "Genotoxicity against Salmonella typhimurium TA98 assessed as fold increase in revertants at 0.625 mg/ml after 90 mins by Ames MPF test in presence of S9 fraction relative to baseline", "format": "toxicity, organism-based", "details": "salmonella enterica subsp. enterica serovar typhimurium, s9, 1.5 h", "in_short": "as §1"}, "Salmonella typhimurium [10]": {"tested_on": "Salmonella typhimurium", "assay": "Genotoxicity against Salmonella typhimurium TA100 assessed as fold increase in revertants at 0.156 mg/ml after 90 mins by Ames MPF test in absence of S9 fraction relative to baseline", "format": "toxicity, organism-based", "details": "salmonella enterica subsp. enterica serovar typhimurium, 1.5 h", "in_short": "as §1"}, "Salmonella typhimurium [11]": {"tested_on": "Salmonella typhimurium", "assay": "Genotoxicity against Salmonella typhimurium TA98 assessed as fold increase in revertants at 5 mg/ml after 90 mins by Ames MPF test in absence of S9 fraction relative to baseline", "format": "toxicity, organism-based", "details": "salmonella enterica subsp. enterica serovar typhimurium, 1.5 h", "in_short": "as §1"}, "Candida albicans": {"tested_on": "Candida albicans", "assay": "Antifungal activity against Candida albicans ATCC 90028 after 24 hrs by microdilution susceptibility assay", "format": "functional", "details": "ATCC 90028, 24 h", "in_short": "as §2"}, "Salmonella typhimurium [12]": {"tested_on": "Salmonella typhimurium", "assay": "Genotoxicity against Salmonella typhimurium TA98 assessed as fold increase in revertants at 2.5 mg/ml after 90 mins by Ames MPF test in presence of S9 fraction relative to baseline", "format": "toxicity, organism-based", "details": "salmonella enterica subsp. enterica serovar typhimurium, s9, 1.5 h", "in_short": "as §1"}, "Nakaseomyces glabratus": {"tested_on": "Nakaseomyces glabratus", "assay": "Antifungal activity against Candida glabrata Anadolu University clinical isolate after 24 hrs by microdilution susceptibility assay", "format": "functional", "in_short": "as §2"}, "Salmonella typhimurium [13]": {"tested_on": "Salmonella typhimurium", "assay": "Genotoxicity against Salmonella typhimurium TA100 assessed as fold increase in revertants at 0.3125 mg/ml after 90 mins by Ames MPF test in presence of S9 fraction relative to baseline", "format": "toxicity, organism-based", "details": "salmonella enterica subsp. enterica serovar typhimurium, s9, 1.5 h", "in_short": "as §1"}, "Pichia kudriavzevii": {"tested_on": "Pichia kudriavzevii", "assay": "Antifungal activity against Candida krusei NRRL Y-7179 after 24 hrs by microdilution susceptibility assay", "format": "functional", "details": "NRRL Y-7179, 24 h", "in_short": "as §2"}, "Salmonella typhimurium [14]": {"tested_on": "Salmonella typhimurium", "assay": "Genotoxicity against Salmonella typhimurium TA1535/pSK1002 assessed as growth factor ratio at 5 mg/ml by umuC assay in absence of S9 fraction", "format": "toxicity, organism-based", "details": "salmonella enterica subsp. enterica serovar typhimurium", "in_short": "as §3"}, "Salmonella typhimurium [15]": {"tested_on": "Salmonella typhimurium", "assay": "Genotoxicity against Salmonella typhimurium TA1535/pSK1002 assessed as growth factor ratio at 2.5 mg/ml by umuC assay in absence of S9 fraction", "format": "toxicity, organism-based", "details": "salmonella enterica subsp. enterica serovar typhimurium", "in_short": "as §3"}, "Salmonella typhimurium [16]": {"tested_on": "Salmonella typhimurium", "assay": "Genotoxicity against Salmonella typhimurium TA98 assessed as fold increase in revertants at 0.625 mg/ml after 90 mins by Ames MPF test in absence of S9 fraction relative to baseline", "format": "toxicity, organism-based", "details": "salmonella enterica subsp. enterica serovar typhimurium, 1.5 h", "in_short": "as §1"}, "Salmonella typhimurium [17]": {"tested_on": "Salmonella typhimurium", "assay": "Genotoxicity against Salmonella typhimurium TA98 assessed as fold increase in revertants at 0.156 mg/ml after 90 mins by Ames MPF test in absence of S9 fraction relative to baseline", "format": "toxicity, organism-based", "details": "salmonella enterica subsp. enterica serovar typhimurium, 1.5 h", "in_short": "as §1"}, "Salmonella typhimurium [18]": {"tested_on": "Salmonella typhimurium", "assay": "Genotoxicity against Salmonella typhimurium TA98 assessed as fold increase in revertants at 0.3125 mg/ml after 90 mins by Ames MPF test in absence of S9 fraction relative to baseline", "format": "toxicity, organism-based", "details": "salmonella enterica subsp. enterica serovar typhimurium, 1.5 h", "in_short": "as §1"}, "Salmonella typhimurium [19]": {"tested_on": "Salmonella typhimurium", "assay": "Genotoxicity against Salmonella typhimurium TA98 assessed as fold increase in revertants at 0.3125 mg/ml after 90 mins by Ames MPF test in presence of S9 fraction relative to baseline", "format": "toxicity, organism-based", "details": "salmonella enterica subsp. enterica serovar typhimurium, s9, 1.5 h", "in_short": "as §1"}, "Salmonella typhimurium [20]": {"tested_on": "Salmonella typhimurium", "assay": "Genotoxicity against Salmonella typhimurium TA1535/pSK1002 assessed as growth factor ratio at 0.63 mg/ml by umuC assay in presence of S9 fraction", "format": "toxicity, organism-based", "details": "salmonella enterica subsp. enterica serovar typhimurium", "in_short": "as §3"}, "Salmonella typhimurium [21]": {"tested_on": "Salmonella typhimurium", "assay": "Genotoxicity against Salmonella typhimurium TA98 assessed as fold increase in revertants at 1.25 mg/ml after 90 mins by Ames MPF test in absence of S9 fraction relative to baseline", "format": "toxicity, organism-based", "details": "salmonella enterica subsp. enterica serovar typhimurium, 1.5 h", "in_short": "as §1"}, "Salmonella typhimurium [22]": {"tested_on": "Salmonella typhimurium", "assay": "Genotoxicity against Salmonella typhimurium TA100 assessed as fold increase in revertants at 0.625 mg/ml after 90 mins by Ames MPF test in presence of S9 fraction relative to baseline", "format": "toxicity, organism-based", "details": "salmonella enterica subsp. enterica serovar typhimurium, s9, 1.5 h", "in_short": "as §1"}, "[23]": {"assay": "Genotoxicity against Salmonella typhimurium TA1535/pSK1002 assessed as induction ratio at 2.5 mg/ml by umuC assay in absence of S9 fraction", "format": "toxicity, organism-based", "details": "salmonella enterica subsp. enterica serovar typhimurium, Salmonella typhimurium TA1535/pSK1002 without S9 fraction", "in_short": "as §3"}}}
{"smiles": "CN(C)c1ccc(/C=N/NC(=O)CSc2nnnn2C)cc1", "values": [{"measurement": "fold change (FC)", "setting": "Salmonella typhimurium [1]", "value": 0.86}, {"measurement": "MIC", "setting": "Candida parapsilosis", "value": 500, "unit": "µg/mL"}, {"measurement": "Ratio", "setting": "Salmonella typhimurium [2]", "value": 1.191}, {"measurement": "IC50", "setting": "A549", "value": 100, "unit": "µM"}, {"measurement": "fold change (FC)", "setting": "Salmonella typhimurium [3]", "value": 0}, {"measurement": "fold change (FC)", "setting": "Salmonella typhimurium [4]", "value": 0.26}, {"measurement": "fold change (FC)", "setting": "Salmonella typhimurium [5]", "value": 0.33}, {"measurement": "Ratio", "setting": "Salmonella typhimurium [6]", "value": 1.538}, {"measurement": "fold change (FC)", "setting": "Salmonella typhimurium [7]", "value": 0.15}, {"measurement": "fold change (FC)", "setting": "Salmonella typhimurium [8]", "value": 0.86}, {"measurement": "fold change (FC)", "setting": "Salmonella typhimurium [9]", "value": 1}, {"measurement": "fold change (FC)", "setting": "Salmonella typhimurium [10]", "value": 1.9}, {"measurement": "fold change (FC)", "setting": "Salmonella typhimurium [11]", "value": 0}, {"measurement": "MIC", "setting": "Candida albicans", "value": 50, "unit": "µg/mL"}, {"measurement": "fold change (FC)", "setting": "Salmonella typhimurium [12]", "value": 1.14}, {"measurement": "MIC", "setting": "Nakaseomyces glabratus", "value": 50, "unit": "µg/mL"}, {"measurement": "fold change (FC)", "setting": "Salmonella typhimurium [13]", "value": 0.47}, {"measurement": "MIC", "setting": "Pichia kudriavzevii", "value": 62.5, "unit": "µg/mL"}, {"measurement": "Ratio", "setting": "Salmonella typhimurium [14]", "value": 2.781}, {"measurement": "Ratio", "setting": "Salmonella typhimurium [15]", "value": 1.743}, {"measurement": "fold change (FC)", "setting": "Salmonella typhimurium [16]", "value": 1.59}, {"measurement": "fold change (FC)", "setting": "Salmonella typhimurium [17]", "value": 0.32}, {"measurement": "fold change (FC)", "setting": "Salmonella typhimurium [18]", "value": 1.27}, {"measurement": "fold change (FC)", "setting": "Salmonella typhimurium [19]", "value": 0.57}, {"measurement": "Ratio", "setting": "Salmonella typhimurium [20]", "value": 1.268}, {"measurement": "fold change (FC)", "setting": "Salmonella typhimurium [21]", "value": 0.64}, {"measurement": "fold change (FC)", "setting": "Salmonella typhimurium [22]", "value": 0.18}, {"measurement": "fold induction at 2.5 mg/ml", "setting": "[23]", "value": 0.88}]}
